Measurements: ChEMBL document CHEMBL4732262, “Identification of two novel thiophene analogues as inducers of autophagy mediated cell death in breast cancer cells” (Bioorg Med Chem, 2021)
pIC50: −log10 of the molar value. Calls of active or inactive are those of the source. The rule behind the calls is not given here.

Tests used:
[1] = system: MCF7; test: Cytotoxicity against human MCF7 cells assessed as reduction in cell viability after 24 hrs by MTT assay; format: functional, cell-based; settings: MCF7, 24 h
Summary of the method: (§1)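 Cells seeded ~5 × 10^3 per well in 96-well plates, exposed to 0–40 µM for 24 h. MTT added at 0.5 mg/ml for 3 h, formazan dissolved in DMSO, absorbance read at 540 nm. IC50 taken from plotted curves. Duplicate wells, two independent repeats. MCF7 grown in DMEM, MDA-MB-231 in RPMI, both with 10% FBS at 37 °C and 5% CO2.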

[2] = system: MDA-MB-231; test: Cytotoxicity against human MDA-MB-231 cells assessed as reduction in cell viability after 24 hrs by MTT assay; format: functional, cell-based; settings: MDA-MB-231, 24 h; summary of the method: as §1
[3] = system: MCF7; test: Induction of apoptosis in human MCF7 cells assessed as early apoptotic cells at 2.5 uM after 24 hrs by annexin V-FITC/Propidium iodide staining based flow cytometric analysis (reference value: 3.94%); format: functional
[4] = system: MCF7; test: Induction of apoptosis in human MCF7 cells assessed as late apoptotic cells at 2.5 uM after 24 hrs by annexin V-FITC/Propidium iodide staining based flow cytometric analysis (reference value: 0.2%); format: functional
[5] = system: MCF7; test: Induction of apoptosis in human MCF7 cells assessed as necrotic cells at 2.5 uM after 24 hrs by annexin V-FITC/Propidium iodide staining based flow cytometric analysis (reference value: 1.22%); format: functional
[6] = system: MDA-MB-231; test: Induction of apoptosis in human MDA-MB-231 cells assessed as early apoptotic cells at 2.5 uM after 24 hrs by annexin V-FITC/Propidium iodide staining based flow cytometric analysis (reference value: 1.54%); format: functional
[7] = system: MDA-MB-231; test: Induction of apoptosis in human MDA-MB-231 cells assessed as late apoptotic cells at 2.5 uM after 24 hrs by annexin V-FITC/Propidium iodide staining based flow cytometric analysis (reference value: 0.08%); format: functional
[8] = system: MDA-MB-231; test: Induction of apoptosis in human MDA-MB-231 cells assessed as necrotic cells at 2.5 uM after 24 hrs by annexin V-FITC/Propidium iodide staining based flow cytometric analysis (reference value: 0.65%); format: functional
[9] = system: MCF7; test: Induction of autophagy in human MCF7 cells assessed as LC3-2 to LC3-1 protein ratio at 2.5 uM after 24 hrs by Western blot analysis (reference value: 0.22 to 0.8); format: functional
[10] = system: MCF7; test: Induction of apoptosis in human MCF7 cells assessed as increase in cell death at 2.5 uM after 24 hrs by EtBr/AO staining based fluorescence microscopic method; format: functional
Summary of the method: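 ~5 × 10^4 MCF7 cells on coverslips given 2.5 µM for 24 h, then PBS-washed and stained with 1:1 ethidium bromide/acridine orange (0.4 mg/ml each). Viewed by fluorescence microscopy, excitation 480 nm with a 515–530 nm barrier filter. Apoptotic, necrotic and viable cells scored from 200 cells per sample.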

[11] = system: MCF7; test: Induction of apoptotic in human MCF7 cells assessed as increase in Bim protein expression at 2.5 uM after 24 hrs by Western blot analysis; format: functional, cell-based
Summary of the method: (§2)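 MCF7 or MDA-MB-231 cells given 2.5 µM or DMSO for 24 h, then lysed in RIPA buffer. Immunoblots probed overnight at 4 °C, followed by infrared-labelled secondary antibody for 1 h at 37 °C. Bands imaged and quantified densitometrically, with GAPDH as loading control. Representative of two independent experiments.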

[12] = system: MCF7; test: Induction of autophagy in human MCF7 cells assessed as increase in Beclin1 protein expression at 2.5 uM after 24 hrs by Western blot analysis; format: functional, cell-based; summary of the method: as §2
[13] = system: MCF7; test: Induction of autophagy in human MCF7 cells assessed as increase in LC3-2 to LC3-1 protein ratio at 2.5 uM after 24 hrs by Western blot analysis; format: functional, cell-based
Summary of the method: (§3)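 MCF7 cells (~5 × 10^6) left untreated (DMSO control) or exposed to 2.5 µM compound for 24 h. Lysed in RIPA buffer, probed overnight at 4 °C, then given infrared-tagged secondary antibodies for 1 h at 37 °C and imaged by infrared scanning. LC3-II/I ratio and p62 taken by densitometry with GAPDH as loading control. Two independent experiments.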

[14] = system: MCF7; test: Induction of autophagy in human MCF7 cells assessed as increase in p62 degradation at 2.5 uM after 24 hrs by Western blot analysis; format: functional, cell-based; summary of the method: as §3
[15] = system: MCF7; test: Induction of autophagy in human MCF7 cells expressing GFP tagged LC3-2 assessed as increase in […] puncta formation at 2.5 uM after 24 hrs by confocal microscopic analysis; format: functional, cell-based
Summary of the method: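 MCF7 cells (~1 × 10^6) at 70% confluency on glass-bottom dishes were transiently transfected with GFP-LC3 (Lipofectamine 3000). 24 h later they received 2.5 µM compound or DMSO for another 24 h. Nuclei were stained with Hoechst 33342 and lysosomes with LysoTracker Red DND-99, then imaged by live-cell confocal microscopy. LC3 puncta were counted in at least 10 cells from 3 fields. Two independent experiments.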

[16] = system: MCF7; test: Induction of autophagy in human MCF7 cells assessed as increase in Bcl2L11 mRNA expression at 2.5 uM after 24 hrs by RT-PCR analysis; format: functional, cell-based
Summary of the method: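 MCF7 cells given 2.5 µM or DMSO for 24 h. Total RNA extracted with TRIzol and reverse-transcribed, then SYBR Green qPCR across 34 autophagy-regulatory genes (95 °C 10 min; 40 cycles of 95 °C 15 s and 60 °C 1 min). Relative expression by 2^-ΔΔCt against housekeeping genes and DMSO control, shown as log2. Two independent experiments.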

[17] = system: MCF7 (Homo sapiens); test: Induction of apoptosis in human MCF7 cells assessed as increase in cell death at 2.5 uM after 24 hrs by EtBr/AO staining based fluorescence microscopic method
[18] = system: MCF7; test: Cytotoxicity against human MCF7 cells assessed as reduction in cell viability at 100 uM after 24 hrs by MTT assay; format: functional, cell-based
[19] = system: MDA-MB-231; test: Cytotoxicity against human MDA-MB-231 cells assessed as reduction in cell viability at 100 uM after 24 hrs by MTT assay; format: functional, cell-based

| Structure (SMILES) | pIC50 [1] | pIC50 [2] | Activity [3] [%] | Activity [4] [%] | Activity [5] [%] | Activity [6] [%] | Activity [7] [%] | Activity [8] [%] | Ratio [9] | also measured |
| --- | --- | --- | --- | --- | --- | --- | --- | --- | --- | --- |
| O=C1C(=O)c2occc2-c2c1ccc1ccccc21 | 4.80 | 4.76 |  |  |  |  |  |  |  |  |
| Cc1cc2c3c(ccc2s1)C(=O)C(=O)c1ccsc1-3 | 4.76 | 4.63 |  |  |  |  |  |  |  |  |
| Cc1cc2c3c(ccc2s1)C(=O)C(=O)c1sccc1-3 | 4.84 | 4.69 |  |  |  |  |  |  |  |  |
| O=C1C(=O)c2ccc3ccccc3c2-c2sccc21 | 4.89 | 4.81 |  |  |  |  |  |  |  |  |
| Cc1coc2c1C(=O)C(=O)c1c-2ccc2c(C)cccc12 [TANSHINONE I] | 5.10 | 5.10 | 14.3 | 0.91 | 3.63 | 1.44 | 0.18 | 3.56 | 0.61 |  |
| COc1ccc2ccc3c(c2c1)-c1ccsc1C(=O)C3=O | 5.10 | 5.22 | 4.39 | 0.55 | 1.85 | 1.8 | 0.13 | 1.19 | 11.1 | Activity [10]: Active; Activity [11]: Active; Activity [12]: inactive; Activity [13]: Active; Activity [14]: Active; Activity [15]: Active; Activity [16]: Active; Activity [17]: Active |
| Cc1coc2c1C(=O)C(=O)c1c-2ccc2c1CCCC2(C)C [TANSHINONE IIA] | 5.11 | 5.11 | 2.9 | 0.31 | 5.27 | 9.23 | 0.34 | 2.11 | 1.46 | Activity [10]: Active; Activity [17]: Active |
| CCN(CC)CCCC(C)Nc1ccnc2cc(Cl)ccc12 (centres undefined) |  |  |  |  |  |  |  |  |  | Activity [18]: Active; Activity [19]: Active |
| O=C1C(=O)c2c(ccc3ccccc23)-c2ccoc21 | 4.84 | 4.68 |  |  |  |  |  |  |  |  |
